pIC50: −log10 of the molar value.
How the values were obtained:
Substance-P receptor = Substance-P receptor (Cavia porcellus, UniProt P30547); assay: In vitro binding affinity against substance P receptor using [3H]SP as radioligand in guinea pig lung membrane; assay type: cell membranes
Method in brief: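 Guinea pig lung membranes incubated with 1 nM [3H]SP, with or without test compound, 0.5 h at 4 °C in 50 mM Tris-HCl pH 7.5, 5 mM MnCl2, 0.02% BSA, chymostatin, leupeptin, bacitracin. Filtered on glass-fibre filters, radioactivity counted by scintillation. Specific binding defined as that displaced by 5 μM unlabeled SP. IC50 estimated from the displacement curve. Duplicate assays, usually a single experiment.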

Cavia porcellus [1] = assay: In vivo inhibitory activity against airway edema induced by Substance P at a dose 10 mg/kg administered orally; assay type: functional; conditions: route oral
Method in brief: (§1)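 Male Hartley guinea pigs dosed orally with drug in DMSO solution, or with vehicle, 30 min before intravenous SP (1.3 μg/kg) given with Evans Blue (20 mg/kg) and heparin (200 IU/kg). Trachea and main bronchi removed 10 min after challenge; dye extracted and read at 620 nm. Percent inhibition of edema reported, two animals per experiment.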

Cavia porcellus [2] = assay: In vivo inhibitory activity against airway edema induced by Substance P at a dose 100 mg/kg administered orally; assay type: functional; conditions: route oral; method in brief: as §1

Sequence of Substance-P receptor (P30547 whole entry): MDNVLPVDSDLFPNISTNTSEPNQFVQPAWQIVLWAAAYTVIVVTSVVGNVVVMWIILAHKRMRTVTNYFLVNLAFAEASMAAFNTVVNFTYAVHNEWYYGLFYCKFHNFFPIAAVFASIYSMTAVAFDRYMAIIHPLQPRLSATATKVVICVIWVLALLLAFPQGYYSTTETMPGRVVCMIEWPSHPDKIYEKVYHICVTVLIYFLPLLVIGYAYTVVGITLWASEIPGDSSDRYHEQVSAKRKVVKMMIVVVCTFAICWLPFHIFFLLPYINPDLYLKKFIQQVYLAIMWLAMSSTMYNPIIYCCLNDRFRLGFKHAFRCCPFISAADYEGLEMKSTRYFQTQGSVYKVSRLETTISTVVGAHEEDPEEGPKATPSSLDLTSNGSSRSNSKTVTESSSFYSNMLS

| Structure (SMILES) | pIC50 (Substance-P receptor; read-out: IC50) | IC50 (Substance-P receptor) | pIC50 (Substance-P receptor) | inhibition in vivo at 10 mg/kg (Cavia porcellus [1]) [%] | inhibition in vivo at 100 mg/kg (Cavia porcellus [2]) [%] |
| --- | --- | --- | --- | --- | --- |
| CC(C)n1cc(C(=O)N2C[C@H](O)CC2C(=O)N[C@H](Cc2ccccc2)C(=O)N(C)Cc2ccccc2)c2ccccc21 (stereo not given in full) | 7.80 | – | – | 48 | – |
| CN(Cc1ccccc1)C(=O)[C@@H](Cc1ccccc1)NC(=O)C1C[C@@H](O)CN1C(=O)c1cc2ccccc2s1 (stereo not given in full) | 7.70 | – | – | 37 | – |
| CN(Cc1ccccc1)C(=O)[C@@H](Cc1ccccc1)NC(=O)C1C[C@@H](O)CN1C(=O)c1cn(CC(=O)O)c2ccccc12 (stereo not given in full) | 7.30 | – | – | – | – |
| CN(Cc1ccccc1)C(=O)[C@@H](Cc1ccc2cc(Cl)ccc2c1)NC(=O)C1C[C@@H](O)CN1C(=O)c1cn(C)c2ccccc12 (stereo not given in full) | 7.56 | – | – | – | – |
| CN(Cc1ccccc1)C(=O)[C@@H](Cc1ccccc1)NC(=O)C1C[C@@H](O)CN1C(=O)c1cn(C)c2ccccc12 (stereo not given in full) | – | – | – | 51 | 75 |
| CN(Cc1ccccc1)C(=O)[C@@H](Cc1ccccc1)NC(=O)[C@H]1CCCN1C(=O)c1c[nH]c2ccccc12 | – | Not Active | – | – | – |
| Cc1ccc2cc(C[C@@H](NC(=O)C3C[C@@H](O)CN3C(=O)c3cn(C)c4ccccc34)C(=O)N(C)Cc3ccccc3)ccc2c1 (stereo not given in full) | – | – | 7.64 | – | 28 |
| CN(Cc1ccccc1)C(=O)[C@@H](Cc1ccc(NS(C)(=O)=O)cc1)NC(=O)C1C[C@@H](O)CN1C(=O)c1cn(C)c2ccccc12 (stereo not given in full) | 7.60 | – | – | – | 0 |
| CN(Cc1ccccc1)C(=O)[C@@H](Cc1ccc(F)cc1)NC(=O)C1C[C@@H](O)CN1C(=O)c1cn(C)c2ccccc12 (stereo not given in full) | – | – | 8.37 | 30 | 96 |
| CN(Cc1ccccc1)C(=O)[C@@H](Cc1cccc(F)c1)NC(=O)C1C[C@@H](O)CN1C(=O)c1cn(C)c2ccccc12 (stereo not given in full) | – | – | 8.04 | – | 85 |
| CN(Cc1ccccc1)C(=O)[C@@H](Cc1cccc(C(F)(F)F)c1)NC(=O)C1C[C@@H](O)CN1C(=O)c1cn(C)c2ccccc12 (stereo not given in full) | – | – | 8.46 | – | 66 |
| CN(Cc1ccccc1)C(=O)[C@@H](Cc1ccc(C(F)(F)F)cc1)NC(=O)C1C[C@@H](O)CN1C(=O)c1cn(C)c2ccccc12 (stereo not given in full) | – | – | 8.31 | 83 | 94 |
| CN(Cc1ccccc1)C(=O)[C@@H](Cc1ccc(O)cc1)NC(=O)C1C[C@@H](O)CN1C(=O)c1cn(C)c2ccccc12 (stereo not given in full) | – | – | 8.74 | – | 11 |
| CN(Cc1ccccc1)C(=O)[C@@H](Cc1ccccc1)NC(=O)C1CCC(O)CN1C(=O)c1c[nH]c2ccccc12 (stereo not given in full) | 6.54 | – | – | – | – |
| CN(Cc1ccccc1)C(=O)[C@@H](Cc1ccccc1)NC(=O)C(CC(=O)O)NC(=O)c1c[nH]c2ccccc12 (stereo not given in full) | – | Not Active | – | – | – |
| CN(Cc1ccccc1)C(=O)[C@@H](Cc1ccccc1)NC(=O)C1C[C@@H](O)CN1C(=O)CCCc1ccccc1 (stereo not given in full) | – | – | 7.49 | – | – |
| CN(Cc1ccccc1)C(=O)[C@@H](Cc1ccccc1)NC(=O)C1C[C@@H](O)CN1C(=O)Cc1ccccc1 (stereo not given in full) | 6.86 | – | – | – | – |

The next lines start with results.

| pIC50 (Substance-P receptor; read-out: IC50) | IC50 (Substance-P receptor) | pIC50 (Substance-P receptor) | Structure (SMILES) | inhibition in vivo at 10 mg/kg (Cavia porcellus [1]) [%] | inhibition in vivo at 100 mg/kg (Cavia porcellus [2]) [%] |
| --- | --- | --- | --- | --- | --- |
| 8.15 | – | – | CN(Cc1ccccc1)C(=O)[C@@H](Cc1ccc([N+](=O)[O-])cc1)NC(=O)C1C[C@@H](O)CN1C(=O)c1cn(C)c2ccccc12 (stereo not given in full) | 19 | 39 |
| 8.46 | – | – | CN(Cc1ccccc1)C(=O)[C@@H](Cc1cn(C=O)c2ccccc12)NC(=O)C1C[C@@H](O)CN1C(=O)c1cn(C)c2ccccc12 (stereo not given in full) | – | 21 |
| 7.99 | – | – | CN(Cc1ccccc1)C(=O)[C@@H](Cc1csc2ccccc12)NC(=O)C1C[C@@H](O)CN1C(=O)c1cn(C)c2ccccc12 (stereo not given in full) | 34 | 99 |
| 7.85 | – | – | CN(Cc1ccccc1)C(=O)[C@@H](Cc1ccccc1F)NC(=O)C1C[C@@H](O)CN1C(=O)c1cn(C)c2ccccc12 (stereo not given in full) | – | 35 |
| 8.10 | – | – | CN(Cc1ccccc1)C(=O)[C@@H](Cc1ccccc1)NC(=O)C1CCN1C(=O)c1c[nH]c2ccccc12 (stereo not given in full) | – | – |
| 8.05 | – | – | CN(Cc1ccccc1)C(=O)[C@@H](Cc1ccccc1)NC(=O)C1C[C@@H](O)CN1C(=O)/C=C/c1ccccc1 (stereo not given in full) | 47 | – |
| 8.77 | – | – | CN(Cc1ccccc1)C(=O)[C@@H](Cc1ccc2ccccc2c1)NC(=O)C1C[C@@H](O)CN1C(=O)c1cn(C)c2ccccc12 (stereo not given in full) | 86 | 94 |
| 7.94 | – | – | CN(Cc1ccccc1)C(=O)[C@@H](Cc1ccc2c(c1)CCCC2)NC(=O)C1C[C@@H](O)CN1C(=O)c1cn(C)c2ccccc12 (stereo not given in full) | 69 | 87 |
| 8.12 | – | – | COc1ccc(C[C@@H](NC(=O)C2C[C@@H](O)CN2C(=O)c2cn(C)c3ccccc23)C(=O)N(C)Cc2ccccc2)cc1 (stereo not given in full) | 29 | 91 |
| 8.77 | – | – | CN(Cc1ccccc1)C(=O)[C@@H](Cc1c[nH]c2ccccc12)NC(=O)C1C[C@@H](O)CN1C(=O)c1cn(C)c2ccccc12 (stereo not given in full) | – | 7 |
| 8.96 | – | – | CN(Cc1ccccc1)C(=O)[C@@H](Cc1ccc2c(c1)OCCO2)NC(=O)C1C[C@@H](O)CN1C(=O)c1cn(C)c2ccccc12 (stereo not given in full) | – | 1 |
| 8.46 | – | – | CN(C)CCn1cc(C(=O)N2C[C@H](O)CC2C(=O)N[C@H](Cc2ccccc2)C(=O)N(C)Cc2ccccc2)c2ccccc21 (stereo not given in full) | 2 | – |
| 7.85 | – | – | CN(Cc1ccccc1)C(=O)[C@@H](Cc1ccccc1)NC(=O)C(CCCCN)NC(=O)c1c[nH]c2ccccc12 (stereo not given in full) | – | – |
| 8.27 | – | – | CN(Cc1ccccc1)C(=O)[C@@H](Cc1ccc(N)cc1)NC(=O)C1C[C@@H](O)CN1C(=O)c1cn(C)c2ccccc12 (stereo not given in full) | – | 0 |
| 7.85 | – | – | CN(Cc1ccccc1)C(=O)[C@@H](Cc1ccccc1)NC(=O)C1C[C@@H](O)CN1C(=O)CCc1ccccc1 (stereo not given in full) | 4 | – |
| 8.05 | – | – | CN(Cc1ccccc1)C(=O)[C@@H](Cc1ccccc1)NC(=O)C(CC(N)=O)NC(=O)c1c[nH]c2ccccc12 (stereo not given in full) | – | – |
| 7.96 | – | – | CN(Cc1ccccc1)C(=O)[C@@H](Cc1ccccc1)NC(=O)C(CO)NC(=O)c1c[nH]c2ccccc12 (stereo not given in full) | – | – |
| 8.30 | – | – | CN(Cc1ccccc1)C(=O)[C@@H](Cc1ccccc1)NC(=O)C1C[C@@H](O)CN1C(=O)c1[nH]nc2ccccc12 (stereo not given in full) | 0 | – |
| 8.27 | – | – | CN(Cc1ccccc1)C(=O)[C@@H](Cc1ccccc1)NC(=O)C1CCCN1C(=O)c1c[nH]c2ccccc12 (stereo not given in full) | – | – |
| 8.34 | – | – | CN(Cc1ccccc1)C(=O)C(Cc1ccccc1)NC(=O)C1C[C@H](O)CN1C(=O)c1c[nH]c2ccccc12 (single isomer, unassigned) | – | – |
| 8.13 | – | – | CN(Cc1ccccc1)C(=O)C(Cc1ccccc1)NC(=O)C1C[C@@H](O)CN1C(=O)c1c[nH]c2ccccc12 (single isomer, unassigned) | – | 8 |

From ChEMBL document CHEMBL1127564, “Studies on neurokinin antagonists. 4. Synthesis and structure-activity relationships of novel dipeptide substance P antagonists: N2-[(4R)-4-hydroxy-1-[(1-methyl-1H-indol-3-yl)carbonyl]-L-prolyl]-N- methyl-N-(phenylmethyl)-3-(2-naphthyl)-L-alaninamide and its related compounds” (J Med Chem, 1994)
